Shown are actives, neighbours in structure and some others; about 2.3% of the full set was active somewhere.
TRPC4 inh: inhibitors of mouse TRPC4 channel. Q9QUQ5. HEK293 TRPC4beta/mu-opioid, DAMGO-evoked Fluo4 calcium flux; active compounds read low. B-score at 10 µM. 300,000 tested, 0.39% active. AID 2247;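 active = B-score over 3 SD under the library average, no early fluorescence shift, positive overall ratio signal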
Target sequence (Q9QUQ5 whole entry, looked up): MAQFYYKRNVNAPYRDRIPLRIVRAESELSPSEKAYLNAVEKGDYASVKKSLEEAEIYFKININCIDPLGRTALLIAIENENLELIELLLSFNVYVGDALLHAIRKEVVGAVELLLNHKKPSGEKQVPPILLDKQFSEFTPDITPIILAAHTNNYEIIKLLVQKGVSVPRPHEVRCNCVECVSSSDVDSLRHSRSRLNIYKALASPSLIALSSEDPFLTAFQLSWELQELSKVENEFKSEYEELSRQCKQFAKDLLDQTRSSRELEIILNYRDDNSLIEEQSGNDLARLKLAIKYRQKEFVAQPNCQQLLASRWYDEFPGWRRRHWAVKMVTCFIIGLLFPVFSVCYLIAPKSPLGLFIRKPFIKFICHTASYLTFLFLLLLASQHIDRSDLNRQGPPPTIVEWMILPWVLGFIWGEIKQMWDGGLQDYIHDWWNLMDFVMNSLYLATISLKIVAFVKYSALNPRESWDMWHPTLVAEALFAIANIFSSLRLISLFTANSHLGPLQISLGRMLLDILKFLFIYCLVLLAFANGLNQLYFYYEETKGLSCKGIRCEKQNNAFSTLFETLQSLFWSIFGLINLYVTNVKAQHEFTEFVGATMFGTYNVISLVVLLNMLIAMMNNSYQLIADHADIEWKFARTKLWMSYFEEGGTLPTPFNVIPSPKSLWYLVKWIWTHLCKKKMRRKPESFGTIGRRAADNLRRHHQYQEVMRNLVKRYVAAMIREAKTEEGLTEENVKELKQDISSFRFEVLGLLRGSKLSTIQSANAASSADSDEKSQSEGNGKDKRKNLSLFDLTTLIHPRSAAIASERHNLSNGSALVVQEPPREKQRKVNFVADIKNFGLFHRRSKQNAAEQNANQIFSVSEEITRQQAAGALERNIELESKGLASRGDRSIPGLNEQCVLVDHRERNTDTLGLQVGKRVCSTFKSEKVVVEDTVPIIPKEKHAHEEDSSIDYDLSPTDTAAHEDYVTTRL
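Assay system: TRPC4beta/mu-opioid receptor HEK293 cell line; compound dosing: single concentration per test compound; detection: Fluo4 Ca2+ flux fluorescence; evaluation: per-well B score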
TRPC6 activator: activates the mouse TRPC6 cation channel; B-score at 10 µM; HEK293-TRPC6 membrane potential dye fluorescence; active compounds read high; AID 2550; 310,000 tested, 0.13% active; Q61143;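 active = B-score of the integrated fluorescence ratio above library mean plus 3 SD, and starting fluorescence ratio within library mean plus 5 SD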;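 also: higher score means more depolarization so channel activation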
TRPC6 inh: mouse TRPC6 channel inhibition | Q61143 | HEK293-TRPC6, membrane potential dye, ACh-evoked depolarization; active compounds read low | B-score at 10 µM | 310,000 tested, 1.1% active | AID 2553;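 active = B-score under library mean minus 3 SD, initial fluorescence not abnormally high, positive integrated signal ratio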;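 also: B-score derived from integrated fluorescence ratio over the kinetic read; more negative B-score means stronger inhibition of depolarization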
TRPC4 potent: TRPC4 (mouse) allosteric potentiation; 310,000 tested, 0.42% active; Q9QUQ5; HEK293 TRPC4beta/mu-opioid, DAMGO EC20, Fluo-4 Ca2+ flux; active compounds read high; B-score at 10 µM;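 active = B-score of calcium response area above 5 SD of library B-scores, with initial fluorescence ratio within 5 SD of library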;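 also: B-score of integrated fluorescence ratio over time as area under calcium response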
TRPC4 act: opens the mouse TRPC4 cation channel | Q9QUQ5 | 310,000 tested, 0.49% active | HEK293 TRPC4beta/mu-opioid, Fluo4 calcium fluorescence; active compounds read high | B-score at 10 µM;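 active = B-score above 5 SD of library B-scores, and initial fluorescence ratio not above library mean plus 5 SD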;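 also: positive B-score marks a calcium rise read as TRPC4 activation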
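Material: HEK293 stable line with TRPC4beta plus mu-opioid receptor; technique: Fluo4 calcium-sensitive dye fluorescence, kinetic, 1 Hz baseline; timing: Fluo4 dye loading 45 min at room temperature, 110 s recording; controls: assay buffer as low control, maximal DAMGO as high control; read-out: integrated baseline-normalised fluorescence ratio, converted to per-well B score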
TRPC4 sel inh 2: mouse TRPC4 off-target activity of TRPC6 inhibitors, second screen. 920 tested, 42% active. inhibition, % at 10 µM. shares compounds with TRPC6 inh. HEK293 TRPC4/MOR, membrane potential dye fluorescence; channel activated by saturating DAMGO dose;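 active = compounds whose fluorescence signal differed from control wells by over 3 SD, either direction, in both duplicate plates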
TRPC4 spec: tests whether TRPC6 inhibitors also affect mouse TRPC4; shares compounds with TRPC6 inh; HEK293 TRPC4/mu-opioid, membrane potential fluorescence; AID 2777; activity change, negative = inhibition, % at 10 µM; 920 tested, 61% active;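 active = rise or fall in signal beyond 3 SD of buffer-only wells in both replicate plates, either sign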;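 also: integrated kinetic ratio of fluorescence range over baseline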
HEK293 MPD ctr 2-1: second counter-screen for TRPC6 inhibitors: parental HEK293 cells | shares compounds with TRPC6 inh | parental HEK293 membrane potential dye fluorescence; maximal acetylcholine challenge after compound addition | signal change vs control, % at 10 µM | 920 tested, 31% active | AID 2779;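 active = membrane potential signal moving either way by over 3 SD of the maximum-effect control, in both duplicate plates, meaning non-specific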
HEK293 MPD ctr-1: counter-screen for TRPC6 inhibitors: effect in parental HEK293 cells | shares compounds with TRPC6 inh | parental HEK293 membrane potential dye fluorescence | membrane potential signal change, % at 10 µM | 920 tested, 60% active | AID 2780;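 active = membrane potential signal shifting up or down by more than 3 SD of buffer-only wells, on both duplicate plates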
HEK293 MPD ctr-2: counter-screen for TRPC6 modulators: effect in parental HEK293 cells; 2,400 tested, 51% active; shares compounds with TRPC6 inh; membrane potential dye fluorescence; membrane potential signal change, % at 10 µM;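 active = membrane potential signal moves up or down beyond 5 SD from buffer-only wells, on both duplicate plates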
HEK293 MPD ctr 2-2: second counter-screen for TRPC6 modulators: effect in parental HEK293 cells | shares compounds with TRPC6 inh | 2,400 tested, 14% active | membrane potential dye fluorescence; after compound, maximal acetylcholine stimulation | inhibition, % at 10 µM | AID 488926;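 active = membrane potential signal drops by more than 5 SD from the mean control signal, in both duplicate plates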;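 also: plate controls were acetylcholine ECmax control wells for no effect and buffer only wells for full effect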
TRPC4/MOR mod: selectivity of TRPC6 modulators against mouse TRPC4; shares compounds with TRPC6 inh; HEK293 TRPC4/mu-opioid, membrane potential fluorescence; percent change from control (negative = decrease, positive = increase), % at 10 µM; 2,400 tested, 69% active; AID 488927;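 active = membrane potential signal moved up or down beyond 5 SD of buffer control wells, in both duplicate plates, actives on both sides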;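 also: plate controls were assay buffer wells for no effect and DAMGO maximal-effect wells for full effect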
TRPC4/MOR inh 2: second check of whether TRPC6 modulators also affect mouse TRPC4; shares compounds with TRPC6 inh; HEK293 TRPC4/mu-opioid, membrane potential dye fluorescence; stimulated with maximal-effect DAMGO; inhibition, % at 10 µM; 2,400 tested, 55% active;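 active = drop in membrane potential signal beyond 5 SD of the control wells in both duplicate plates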;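 also: TRPC4 counter screen for TRPC6 hits run under conditions tuned for TRPC6 not TRPC4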
TRPC6 inh conf: mouse TRPC6 inhibitor confirmation | shares compounds with TRPC6 inh | HEK293-TRPC6, membrane potential dye, ACh-evoked depolarization | inhibition, % at 10 µM | 3,300 tested, 43% active;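 active = fluorescence ratio falls more than 5 SD below the full-stimulation control mean, in both duplicate runs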;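 also: integrated fluorescence ratio of peak minus minimum over baseline after agonist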
TRPC6 act conf: confirmation of mouse TRPC6 activators; 2,800 tested, 11% active; shares compounds with TRPC6 inh; activation, % at 10 µM; HEK293-TRPC6 membrane potential dye fluorescence, FDSS; AID 488961;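 active = ratio signal rise beyond 5 SD above unstimulated control wells' mean, seen in both duplicate runs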;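 also: plate controls were buffer EC0 wells for no effect and acetylcholine ECmax response for full effect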
* marks the source's active call; other numbers are inactive results; i = inactive; . = no result shown; + = active, no number.

SMILES | TRPC4 inh | TRPC6 activator | TRPC6 inh | TRPC4 potent | TRPC4 act | HEK293 MPD ctr-2 | HEK293 MPD ctr 2-2 | TRPC4/MOR mod | TRPC4/MOR inh 2 | TRPC6 inh conf | TRPC6 act conf | others
CC1CCC(C(C)C)C(OCC(O)C[N+]2(C)CCCCC2)C1 (stereo not given) | i | i | i | i | i | . | . | . | . | . | .
O=C(Nc1cccc(NC(=O)c2ccc(Br)o2)n1)c1ccc(Br)o1 | i | i | -6.32* | i | i | i | i | i | i | i | i
CNc1nc(-c2ccc3c(c2)CCN3C(=O)CC(C)(C)C)c(C)s1 | i | i | i | i | i | . | . | . | . | . | .
CC1CCN(C(=O)c2ccc(COc3ccccc3Cl)o2)CC1 | i | i | -6.25* | i | i | 121.0%* | i | 25.0%* | i | i | i
CN1C2CCC1CC(OC(c1ccccc1)c1ccccc1)C2 (stereo not given) | i | i | -7.06* | i | i | . | . | . | . | 69.2%* | . | TRPC4 sel inh 2=68.0%*;TRPC4 spec=18.6%*;HEK293 MPD ctr 2-1=i;HEK293 MPD ctr-1=13.7%*
Cc1ccc(C(=O)NNC(=O)c2ccco2)cc1 | i | i | i | i | i | . | . | . | . | . | .
CCCn1c(=N)c(C#N)cc2c(=O)n3ccccc3nc21 | i | i | -8.26* | i | i | -260.5%* | i | -44.5%* | 44.0%* | 37.5%* | i
COc1cc([N+](=O)[O-])ccc1NC(=O)Nc1cnccn1 | i | i | -5.51* | i | i | i | i | 76.5%* | 90.5%* | 58.5%* | .
COc1cc(OC)c(C(=O)N(CCc2ccccc2)Cc2ccccc2)cc1OC | i | i | -6.89* | i | i | . | . | . | . | i | i | TRPC4 sel inh 2=i;TRPC4 spec=15.5%*;HEK293 MPD ctr 2-1=i;HEK293 MPD ctr-1=9.0%*
COCCOC(=O)c1nccnc1C(=O)Nc1ccc(S(=O)(=O)N2CCOCC2)cc1 | i | i | -6.17* | i | i | i | i | i | i | i | i
CCOC1=C/C(=C/c2c(N)n3nc(-c4ccccc4)sc3nc2=O)C=CC1=O | i | 13.2* | -5.26* | i | i | 427.5%* | 140.0%* | 52.0%* | i | i | 73.0%*
CC(=O)c1ccc(OCCCC(=O)N2CCN(S(=O)(=O)c3cc(C)ccc3C)CC2)cc1 | i | i | i | i | i | . | . | . | . | . | .
Nc1nc(Nc2cccc(F)c2)nc2ccccc12 | i | i | -13* | i | i | . | . | . | . | 90.2%* | i | TRPC4 sel inh 2=22.5%*;TRPC4 spec=-33.0%*;HEK293 MPD ctr 2-1=-37.0%*;HEK293 MPD ctr-1=-493.0%*
O=C(Nc1ccccc1C(=O)Nc1nnc(C(F)(F)F)s1)c1ccccc1Cl | i | i | -6.51* | i | i | 121.0%* | i | 25.5%* | 54.5%* | 55.0%* | .
O=C(CCN1CCCCO1)N1CCCC(Nc2ccc(F)c(F)c2)C1 (stereo not given) | i | i | -5.83* | i | i | i | i | 8.5%* | i | 45.5%* | .
Cc1ccc2ncnc(NCCCN3CCOCC3)c2c1 | i | i | i | i | i | . | . | . | . | . | .
COc1cc(/C=C(\C#N)c2nc3ccccc3[nH]2)cc(OC)c1O | i | 13.7* | -5.3* | i | i | 612.0%* | i | 99.5%* | 57.5%* | i | i
CCOC(=O)N1CCN(C(=O)c2ccc3nc(N4CCC(C)CC4)sc3c2)CC1 | i | 13.4* | -11.6* | i | i | 114.0%* | i | 21.0%* | i | 113.0%* | 160.5%*
COc1ccc(-c2n(CC(=O)OC3CC(C)CCC3C(C)C)c3ccccc3[n+]2C)cc1 (stereo not given) | i | 14.7* | -5.07* | i | i | 536.0%* | i | 108.0%* | 56.0%* | 49.5%* | 191.5%*
CCCOc1ccc(N2C(=O)CC(N(CCc3ccc(OC)cc3)C(=O)/C=C/C(=O)O)C2=O)cc1 (stereo not given) | i | i | -10.1* | i | i | . | . | . | . | i | i | TRPC4 sel inh 2=i;TRPC4 spec=i;HEK293 MPD ctr 2-1=i;HEK293 MPD ctr-1=i
Cc1cc(=O)oc2c3c(cc(OCC(=O)NC(Cc4ccc(Cl)cc4)C(=O)O)c12)OC(C)(C)CC3 (stereo not given) | i | i | i | i | i | . | . | . | . | . | .
CCn1c(/N=C/c2c[nH]c3ccccc23)nc2ccccc21 | i | i | -8.06* | i | i | . | . | . | . | 53.1%* | i | TRPC4 sel inh 2=75.0%*;TRPC4 spec=-9.7%*;HEK293 MPD ctr 2-1=i;HEK293 MPD ctr-1=-165.0%*
COc1ccc(-n2ncc3c2CC(C)(C)CC3NC(=O)CCn2cncn2)cc1 (stereo not given) | i | i | i | i | i | . | . | . | . | . | .
CCN1CCN(CCc2nc3cc([N+](=O)[O-])ccc3n2C)CC1 | i | i | i | i | i | . | . | . | . | . | .
Cc1ccc(C)c(OCCCCN2CCNCC2)c1C | i | i | -5.62* | 15* | i | i | i | i | 49.5%* | 53.0%* | .
CCCOc1cc(N(CC)CC)ccc1/C=C(/C#N)c1nc2ccc(C)cc2[nH]1 | i | i | i | i | i | . | . | . | . | . | .
O=C(NCc1cccs1)C1CCCN(C(=O)Nc2ccccc2)C1 (stereo not given) | i | i | i | i | i | . | . | . | . | . | .

Bioassay records from PubChem BioAssay.
